Reference: ChEMBL document CHEMBL1157759, “Discovery of GS-9131: Design, synthesis and optimization of amidate prodrugs of the novel nucleoside phosphonate HIV reverse transcriptase (RT) inhibitor GS-9148” (Bioorg Med Chem, 2010)

Tests used:
[1] = system: PBMC; assay: Drug metabolism in Beagle dog PBMC assessed as 5-[(6-Amino-purin-9-yl)-4-fluoro-2,5-dihydro-furan-2-yloxymethyl] phosphonic acid diphosphate level after 5 hrs; assay type: ADME, cell-based, Canis lupus familiaris
Outline: (§1)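 Beagle dogs were given a single oral dose of 3 mg/kg. The prodrug was followed in plasma. The parent diacid and its active diphosphate metabolite were followed inside isolated PBMCs over time after dosing. Plasma half-life and PBMC-to-plasma levels were derived from these time-course profiles.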

[2] = target: T1, DNA polymerase subunit gamma-1 (Homo sapiens) (UniProt P54098); assay: Inhibition of human recombinant DNA polymerase gamma by scintillation counting
T1 sequence (whole entry): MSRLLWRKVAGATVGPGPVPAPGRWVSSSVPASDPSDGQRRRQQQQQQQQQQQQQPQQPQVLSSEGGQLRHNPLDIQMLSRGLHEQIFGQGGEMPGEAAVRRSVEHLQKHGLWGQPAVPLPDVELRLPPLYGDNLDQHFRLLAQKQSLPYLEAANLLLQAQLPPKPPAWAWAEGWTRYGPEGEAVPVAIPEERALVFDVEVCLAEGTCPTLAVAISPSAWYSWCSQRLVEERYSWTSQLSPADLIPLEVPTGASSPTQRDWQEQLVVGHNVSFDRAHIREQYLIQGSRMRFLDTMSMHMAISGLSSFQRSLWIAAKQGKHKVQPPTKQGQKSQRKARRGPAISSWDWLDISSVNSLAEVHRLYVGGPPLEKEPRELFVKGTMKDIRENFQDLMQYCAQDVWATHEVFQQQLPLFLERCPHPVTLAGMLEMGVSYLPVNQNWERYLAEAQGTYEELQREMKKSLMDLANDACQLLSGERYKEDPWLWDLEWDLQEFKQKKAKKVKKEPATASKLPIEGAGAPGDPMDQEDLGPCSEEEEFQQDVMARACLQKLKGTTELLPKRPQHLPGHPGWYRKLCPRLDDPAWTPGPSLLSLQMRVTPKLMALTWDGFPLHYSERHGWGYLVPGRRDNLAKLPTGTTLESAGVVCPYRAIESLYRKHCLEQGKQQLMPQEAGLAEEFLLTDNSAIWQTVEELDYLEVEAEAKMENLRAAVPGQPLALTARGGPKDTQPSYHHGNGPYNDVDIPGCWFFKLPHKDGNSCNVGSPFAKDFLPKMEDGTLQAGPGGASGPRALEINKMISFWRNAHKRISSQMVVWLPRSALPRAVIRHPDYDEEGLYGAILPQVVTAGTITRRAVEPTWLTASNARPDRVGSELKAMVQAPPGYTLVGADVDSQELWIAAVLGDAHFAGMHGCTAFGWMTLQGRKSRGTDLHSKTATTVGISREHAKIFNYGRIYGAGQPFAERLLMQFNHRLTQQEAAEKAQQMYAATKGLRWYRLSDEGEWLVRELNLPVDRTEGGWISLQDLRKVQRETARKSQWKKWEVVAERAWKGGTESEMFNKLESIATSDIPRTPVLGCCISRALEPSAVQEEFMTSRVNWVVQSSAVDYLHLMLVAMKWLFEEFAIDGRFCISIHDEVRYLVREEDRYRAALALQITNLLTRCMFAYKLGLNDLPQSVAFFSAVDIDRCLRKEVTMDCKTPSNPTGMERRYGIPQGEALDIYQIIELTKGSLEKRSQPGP

[3] = target: Human immunodeficiency virus type 1 reverse transcriptase (Human immunodeficiency virus 1, UniProt Q72547); assay: Inhibition of HIV1 reverse transcriptase
[4] = Selectivity for inhibition of HIV wild type reverse transcriptase over inhibition of human recombinant DNA polymerase gamma
[5] = Half life in human hepatocytes at 2 uM by LC/MS/MS analysis; settings: t1/2
[6] = system: PBMC; assay: Metabolic stability in cathepsin A-overexpressing human PBMC assessed as compound degradation per ug of protein at 10 uM after 120 mins by scintillation counting; settings: 2 h, 30 µM
[7] = system: Human immunodeficiency virus 1; assay: Antiviral activity against HIV1 3B infected in human MT2 cells assessed as inhibition of virus-induced cytopathic effect after 5 days by XTT assay; assay type: functional, organism-based
[8] = Half life in dog hepatocytes at 2 uM by LC/MS/MS analysis; settings: for t1/2: 2 µM; for half-life at 2 µM: t1/2
[9] = Cytotoxicity against human MT2 cells after 5 days by XTT assay
[10] = Half life in dog intestine S9 fraction at 2 uM by LC/MS/MS analysis; settings: for half-life at 2 µM: intestine S9 fraction, t1/2
[11] = Half life in human intestine S9 fraction at 2 uM by LC/MS/MS analysis
[12] = Hydrolytic stability assessed as compound degradation per ug of protein at 10 uM after 90 mins by scintillation counting in presence of human recombinant cathepsin A; settings: 1.5 h
[13] = Bioavailability in iv dosed Beagle dog; settings: in vivo
[14] = Oral bioavailability in Beagle dog; settings: in vivo
[15] = Clearance in iv dosed Beagle dog after 24 hrs; settings: in vivo
[16] = Drug metabolism in Beagle dog assessed as ratio of GS-9148 level in PBMC to plasma at 3 mg/kg, po up to 20 mins; assay type: ADME, organism-based, Canis lupus familiaris; design: dose 3 mg/kg, route oral; settings: in vivo, 2 h, in the assay text read “up to 2 hrs” for “up to 20 mins”; outline: as §1
[17] = Cytotoxicity against human HepG2 cells assessed as inhibition of mitochondrial DNA replication after 14 days; settings: read-out: MTC50
[18] = Human immunodeficiency virus 1, 3B, MT2, 120 h

Row | SMILES | Activity [6] [pmol/min] | EC50 ([7]; mt2) [µM] | CC50 at 120 h [9] [µM] | half-life at 2 µM [10] [min] | Activity [12] [pmol/min] | half-life at 2 µM [8] [min] | clearance at 24 h [15] [mL/min/kg] | other results
1 | Nc1ncnc2c1ncn2[C@@H]1O[C@H](OCP(=O)(O)OP(=O)(O)OP(=O)(O)O)C=C1F |  |  |  |  |  |  |  | Activity [1]: > 9 µM; Activity [2]: 100 µM; IC50 [3]: 1.9 µM; fold change (FC) [4]: > 130
2 | CC(C)OC(=O)[C@H](C)NP(=O)(CO[C@@H]1C=C(F)[C@H](n2cnc3c(N)ncnc32)O1)Oc1ccccc1 (stereo in doubt; 24) [(2S)-ISOPROPYL 2-(((2R,5R)-5-(6-AMINO-9H-PURIN-9-YL)-4-FLUORO-2,5-DIHYDROFURAN-2-YLOXY)(PHENOXY)PHOSPHORYLAMINO)PROPANOATE (ENANTIOMERIC MIX)] | 20 | 0.0092 | 139 | 15 | 35000 |  |  | half-life at 2 µM [5]: 159 min; t1/2 [8]: 103 min; half-life at 2 µM [11]: 106 min
3 | C[C@H](NP(=O)(CO[C@@H]1C=C(F)[C@H](n2cnc3c(N)ncnc32)O1)Oc1ccccc1)C(=O)OC1CCC1 (stereo in doubt; 18r(A)) [(2S)-CYCLOBUTYL 2-((((2R,5R)-5-(6-AMINO-9H-PURIN-9-YL)-4-FLUORO-2,5-DIHYDROFURAN-2-YLOXY)METHYL)(PHENOXY)PHOSPHORYLAMINO)PROPANOATE (ENANTIOMERIC MIX)] | 3.2 | > 0.045 |  |  | 2527 | 140 |  | bioavailability [13]: 9.8%; t1/2 ([10]; s9, 2 µM, 2 µM): 32 min
4 | CC(C)COC(=O)[C@H](Cc1ccccc1)NP(=O)(CO[C@@H]1C=C(F)[C@H](n2cnc3c(N)ncnc32)O1)Oc1ccccc1 (some centres not stated) | 31 |  | 38.3 | 8.3 | 29655 | 28 | 61.7 | EC50 [7, 18]: 0.006 µM; bioavailability [14]: 2.6%
5 | CC(C)OC(=O)[C@H](C)N[P@](=O)(CO[C@H](C)Cn1cnc2c(N)ncnc21)Oc1ccccc1 [TENOFOVIR ALAFENAMIDE] |  |  |  |  |  |  | 37.2 | bioavailability [14]: 21%
6 | C[C@H](NP(=O)(CO[C@@H]1C=C(F)[C@H](n2cnc3c(N)ncnc32)O1)Oc1ccccc1)C(=O)OC1CCC1 (stereo in doubt; 18r) [(2S)-CYCLOBUTYL 2-((((2R,5R)-5-(6-AMINO-9H-PURIN-9-YL)-4-FLUORO-2,5-DIHYDROFURAN-2-YLOXY)METHYL)(PHENOXY)PHOSPHORYLAMINO)PROPANOATE (ENANTIOMERIC MIX)] | 7.7 | 0.036 | 57 | 25 | 18150 |  | 46 | half-life at 2 µM [5]: 98 min; t1/2 [8]: 100 min; half-life at 2 µM [11]: 122 min
7 | C[C@H](NP(=O)(CO[C@@H]1C=C(F)[C@H](n2cnc3c(N)ncnc32)O1)Oc1ccccc1)C(=O)OC1CCC1.Cl.Cl (some centres not stated) | 19 | 0.021 |  | 3.9 | 23997 | 52 |  | bioavailability [13]: 18%
8 | Nc1ncnc2c1ncn2[C@@H]1O[C@H](OCP(=O)(O)O)C=C1F [GS-9148] |  |  | > 100 |  |  |  |  | Ratio [16]: 10; EC50 [7, 18]: 10.6 µM; CC50 at 336 h [17]: > 300 µM
